An excerpt weighted towards active compounds, which were near 2.7% of everything screened.
NR1D1 modulator: Rev-erb alpha (human) modulation; 370,000 tested, 0.79% active; Rev-erbα–FITC-DNA binding, fluorescence polarization, 90 min; activity, % at 10 µM; P20393;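 active = activity above about 14%, limit read from the data; passing the limit was not always enough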;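 note: 0% = DMSO wells with 35 nM protein and 100% = DMSO wells with 750 nM protein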
Target sequence (P20393 whole entry, looked up): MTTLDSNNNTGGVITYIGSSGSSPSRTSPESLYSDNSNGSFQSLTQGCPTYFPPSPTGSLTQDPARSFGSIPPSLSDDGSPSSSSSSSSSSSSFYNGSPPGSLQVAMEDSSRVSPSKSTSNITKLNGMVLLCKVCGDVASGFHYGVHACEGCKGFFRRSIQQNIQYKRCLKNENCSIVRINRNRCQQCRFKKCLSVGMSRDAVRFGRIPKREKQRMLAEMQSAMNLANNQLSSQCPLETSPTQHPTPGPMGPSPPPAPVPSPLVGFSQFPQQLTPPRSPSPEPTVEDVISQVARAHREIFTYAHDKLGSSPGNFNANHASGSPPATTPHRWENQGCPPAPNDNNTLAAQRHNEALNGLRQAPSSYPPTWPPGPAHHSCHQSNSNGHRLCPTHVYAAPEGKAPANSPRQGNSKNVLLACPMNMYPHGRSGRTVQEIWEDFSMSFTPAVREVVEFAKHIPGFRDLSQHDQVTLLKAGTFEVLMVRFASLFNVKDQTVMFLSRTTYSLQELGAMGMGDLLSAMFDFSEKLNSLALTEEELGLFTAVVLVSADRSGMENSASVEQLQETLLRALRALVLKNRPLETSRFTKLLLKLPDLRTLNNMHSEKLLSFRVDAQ
MC4R antag cAMP: human MC4R antagonism in cAMP assay | inhibition, % at 6.5 µM | MC4R-expressing cells, MTII-stimulated cAMP, LANCE TR-FRET | 360,000 tested, 0.48% active | P32245;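 active = inhibition above its plate's cutoff, the mean of tested wells on that plate plus 3 SD, cut at about 29% in these data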;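 note: 0% = Melanotan II alone and 100% = Melanotan II plus saturating MCL0020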
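System: U2OS-MC4R stable cell line; Technique: Eu-cAMP/anti-cAMP TR-FRET, emission 671 nm; Repeats: single well per compound; Also added: Melanotan II; Dosing: one concentration, 6.5 µM nominal; Schedule: 30-min compound, 1-h challenge, 1-h detection, room temperature.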
NR2E3 ag-1: activates human NR2E3 receptor; CHO-S Gal4-NCOR/VP16-NR2E3 two-hybrid, luciferase; inhibition of corepressor binding, % at 3.98 µM; Q9Y5X4; 360,000 tested, 0.35% active; AID 602229;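 active = inhibition above the mean of all tested compounds plus 3 SD, cut at about 70% in these data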;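 note: 0% = DMSO with NR2E3 transfected cells and 100% = cells lacking NR2E3 construct; higher means lower luciferase signal from less NR2E3 corepressor binding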
MC4R barr agon: activates human MC4R beta-arrestin recruitment; activation, % at 8.9 µM; 360,000 tested, 0.98% active; U2OS MC4R beta-arrestin complementation, luminescence; percent of melanotan II response, DMSO zero; P32245; AID 540308;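 active = activation above a per-plate cutoff, the mean activation of sample wells on that plate plus 3 SD, cut at about 8% in these data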
NR2E3 ag-2: NR2E3 (human) agonism; Q9Y5X4; GST-NR2E3/biotin-RetCOR TR-FRET, 1536-well; inhibition of corepressor binding, % at 4.78 µM; 320,000 tested, 0.12% active;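 active = percent inhibition above the cutoff of mean plus 3 SD of all tested compounds, set per screening campaign, cut at about 20% in these data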;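 note: 0% = DMSO wells and 100% = biotin wells as full block of FRET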
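Test system: GST-NR2E3 and biotin-RetCOR proteins | Quantity: 1.35 nM GST-tagged NR2E3 final | Medium: Tris pH 7.5 | Also added: 7 nM biotin-RetCOR | Dosing: Compound at 4.8 µM, single dose | Timing: 5 h at 4 °C | Detection: Time-resolved FRET | Read-out basis: Percent inhibition | Benchmarks: Biotin wells as high control, 0.6% DMSO wells as low control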
PG9 Ab binder: binds the HIV-1 gp120 antibody PG9; AID 624416; 360,000 tested, 0.43% active; TR-FRET gp120-PG9 antibody binding; inhibition, % at 6.7 µM; in the data active = inhibition above about 8.5%
U2OS cAMP counter: U2OS forskolin cAMP inhibition counter-screen; shares compounds with MC4R antag cAMP; parental U2OS, LANCE TR-FRET; inhibition, % at 6.5 µM; 1,600 tested, 26% active;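 active = mean inhibition over triplicates above the low-control well mean plus 3 SD, set per campaign, cut at about 13% in these data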;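 note: signal is single emission at 671 nm which falls as cellular cAMP rises; 0% = forskolin-stimulated wells and 100% = buffer without forskolin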
MC4R cAMP antag: human MC4R cAMP antagonism confirmation; shares compounds with MC4R antag cAMP; MC4R-expressing cells, MTII-stimulated cAMP, TR-FRET; inhibition, % at 6.5 µM; 1,600 tested, 27% active; AID 602195; in the data active = inhibition above about 29%;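 note: 0% = agonist stimulated wells alone and 100% = agonist stimulated wells plus saturating reference antagonist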
* hit, by the source's call; · = not tested or not shown.

SMILES	NR1D1 modulator	MC4R antag cAMP	NR2E3 ag-1	MC4R barr agon	NR2E3 ag-2	PG9 Ab binder	U2OS cAMP counter	MC4R cAMP antag
COc1ccc(-c2csc3ncnc(N4CCN(c5ccccc5Cl)CC4)c23)cc1	5	29*	-39	-2	1	0	-1	29*
COc1ccc2c(-c3ccccc3)cc(N3CCOCC3)nc2c1	6	15	3	1	-1	0	·	·
N#Cc1c([N+](=O)[O-])cc([N+](=O)[O-])cc1S(=O)(=O)Cc1ccccc1	-3	88*	10	-6	8	3	34*	-5
Cc1ccccc1CS(=O)(=O)c1ncc(Cl)c(C(=O)Nc2ccc(F)cc2)n1	3	42*	22	-3	-1	0	29*	26
CCN(CC)C(=O)CCCc1c[nH]c2ccccc12	9	32*	-22	1	2	0	1	-11
OCCN1CCN(c2cc(C(F)(F)F)nc3c(F)cccc23)CC1	3	30*	2	-2	2	-1	-2	5
CN1CCc2c(sc(/N=C/c3cc(Cl)ccc3O)c2C#N)C1	0	39*	-33	-1	-2	-2	1	4
O=C(COC(=O)C(Cc1ccccc1)NC(=O)c1cccs1)NCc1ccccc1 (centres undefined)	-1	30*	14	2	5	-1	8	21
CCC(=O)Nc1c(-c2ccc(C)cc2)nc2ccc(C)cn12	-2	11	-13	0	-2	0	·	·
O=C(NCC(c1cccs1)N1CCOCC1)c1cccnc1 (centres undefined)	·	3	-19	-2	0	·	·	·
CCCc1nnc(NC(=O)c2nc(S(=O)(=O)Cc3cccc(C)c3)ncc2Cl)s1	0	38*	44	-5	2	-4	25*	47*
Cc1c2cnn(CC(=O)NCCN3CCOCC3)c(=O)c2c(C)n1Cc1ccccc1F	2	11	10	1	·	-1	·	·
O=C(c1ccc([N+](=O)[O-])o1)N1CCN(Cc2ccccc2)CC1	-2	24	42	3	5	1	·	·
Cc1cccc2nc(COc3ccc(-c4ccccc4)cc3)cn12	·	·	·	·	0	·	·	·
O=C(CSCc1ccc(Cl)cc1Cl)Nc1ccccc1C(=O)Nc1ccc(C(=O)O)cc1	-2	30*	15	2	6	0	-2	-2
COc1ccc(-c2ccc(CCC(=O)O)n2CC(=O)Nc2ccccc2C)cc1	0	31*	8	-1	-3	1	3	1
Cc1ccc(S(=O)(=O)NCC(=O)OCc2nnc(-c3ccccc3)o2)cc1	3	30*	5	-2	0	-1	13	20
CCOC(=O)c1c(NC(=O)C(C)OC(=O)C2=COCCO2)sc2c1CCCC2 (centres undefined)	·	36*	4	0	4	·	0	19
CC(=O)Nc1ccc2nc(NC(=O)C(Cl)(Cl)Cl)sc2c1	1	29*	5	0	3	1	-4	-19
Cc1ccc(/C=N/NC(=O)c2cc(-c3ccncc3)nc3ccccc23)o1	-3	-24	-61	-2	·	-6	·	·
COc1cccc(C(=O)Nc2ccc(S(=O)(=O)Nc3cc(C)nc(C)n3)cc2)c1	2	29*	-8	-1	-1	-2	-1	-1
CCC(=O)Nc1ccc(C(=O)Cn2ncc(Cl)c(Cl)c2=O)cc1	-16	29*	-2	1	3	-1	22*	26
CCCCCCCCn1ccc(=N)cc1	0	-3	9	1	-1	0	·	·
Cc1cc(C)nc(N2CCC(C(=O)NNC(=O)c3ccccc3)CC2)n1	6	13	5	-2	-1	0	·	·
COC(=O)c1ccc(C23CC4(C2)[C@H](CN(Cc2cccnc2)[C@@H]4c2ccccc2)C3c2ccccc2)cc1 (some centres undefined)	6	9	10	-2	1	-1	·	·
SMILES	NR1D1 modulator	MC4R antag cAMP	NR2E3 ag-1	MC4R barr agon	NR2E3 ag-2	PG9 Ab binder	U2OS cAMP counter	MC4R cAMP antag
CC1=CC(=O)C(C(C)C)=C/C1=N/OS(=O)(=O)c1ccccc1	-5	71*	8	31*	-6	0	36*	91*
COc1ccc(CCN2C(=O)CC(N3CCN(S(=O)(=O)c4ccccc4)CC3)C2=O)cc1OC (centres undefined)	·	33*	-14	-1	0	-1	-1	-9
CCOc1ccccc1N(C)S(=O)(=O)c1ccc2[nH]cc(C(=O)N(CCOC)CCOC)c(=O)c2c1	-5	3	-9	-2	0	3	·	·
C=c1[nH]cc(C(C)c2c(C)n(C)c3ccccc23)/c1=C/C (centres undefined)	4	·	·	·	·	·	·	·
C[C@@H](C(=O)CC(=O)OC(C)(C)C)[C@@H](O)c1ccccc1	0	2	6	0	4	-1	·	·
Cc1cc2cc(CN(Cc3ccco3)C(=O)NCc3ccccc3)c(=O)[nH]c2cc1C	1	1	0	1	-2	1	·	·
CCCCNC(=O)C[C@H]1C[C@@]2(C(=O)OC)C(=C[C@H](C3CCCC3)O[C@@H]2C)N(Cc2cccc3ccccc23)C1=O	0	·	·	·	·	·	·	·
CC(C)(C)c1ccc(-n2nc(C#N)c(Cl)cc2=O)cc1	-3	94*	28	-3	·	0	41*	89*
O=C(CSc1ccc(F)cc1)NC(=O)c1ccccc1	0	5	5	1	·	1	·	·
CCC(C)(C)NC(=O)CN(CC1CCCO1)C(=O)CCC(=O)Nc1nccs1 (centres undefined)	-1	35*	2	0	4	0	-4	-6
CCSc1nnc(NC(=O)C2CC(=O)N(Cc3ccccc3)C2)s1 (centres undefined)	3	14	12	-1	-4	1	·	·
CCOC(=O)C1CCN(Cc2cn[nH]c2-c2ccc(C)cc2)CC1	3	-5	-11	0	-4	0	·	·
O=C(CSc1ccccn1)N1CCOCC1	0	29*	-2	1	4	0	0	-3
Cc1ccc(O)c(NC(=O)c2noc3c2CCCCC3)c1	3	31*	-82	-2	9	0	-3	-10
COc1cc(OC)cc(OC(=O)C2CCN(C(=O)c3ccc(Cl)cc3)CC2)c1	-2	29*	24	2	4	0	6	7

Screens: PubChem BioAssay, several laboratories
